Reference: ChEMBL document CHEMBL2176986, “Selective and potent urea inhibitors of cryptosporidium parvum inosine 5'-monophosphate dehydrogenase” (J Med Chem, 2012)

What was measured:
Toxoplasma gondii [1] = assay: Antiparasitic activity against Toxoplasma gondii expressing Cryptosporidium parvum IMPDH and co-expressing yellow fluorescent protein infected to human TERT immobilized human foreskin fibroblasts assessed as parasite growth inhibition for 6 to 7 days by fluorescence based assay; type: functional, organism-based
Outline: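 Parasite lines carrying yellow fluorescent protein were grown on hTERT-immortalized human foreskin fibroblasts. One line depends on C. parvum IMPDH (Toxo/CpIMPDH). The other is wild-type strain RH, which has its own eukaryotic IMPDH. Fluorescence (Ex 485, Em 530) was read daily for 6-7 days. Growth inhibition was taken on a day within exponential growth.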

[2] = target: T1, Inosine-5'-monophosphate dehydrogenase (Cryptosporidium parvum, UniProt Q8T6T2); assay: Inhibition of Cryptosporidium parvum recombinant IMPDH expressed in Escherichia coli assessed as production of NADH incubated for 5 mins by fluorescence based assay
T1 sequence (Q8T6T2 whole entry): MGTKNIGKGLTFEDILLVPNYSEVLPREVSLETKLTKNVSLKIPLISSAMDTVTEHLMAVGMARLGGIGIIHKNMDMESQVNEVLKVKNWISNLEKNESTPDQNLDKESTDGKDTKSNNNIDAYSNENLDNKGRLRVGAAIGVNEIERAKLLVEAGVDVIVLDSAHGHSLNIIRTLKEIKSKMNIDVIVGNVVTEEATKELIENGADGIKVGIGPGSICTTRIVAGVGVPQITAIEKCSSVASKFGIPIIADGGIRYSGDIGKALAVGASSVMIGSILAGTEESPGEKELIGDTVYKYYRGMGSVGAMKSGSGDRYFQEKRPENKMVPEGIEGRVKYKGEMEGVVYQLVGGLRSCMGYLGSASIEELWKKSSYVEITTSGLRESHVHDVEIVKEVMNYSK
Outline: (§1)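 Recombinant CpIMPDH purified from E. coli, 10 nM, preincubated with inhibitor 5 min at room temperature before substrates added. NADH formation followed by fluorescence. Line 3 also includes 0.05% fatty-acid-free BSA.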

Toxoplasma gondii [3] = assay: Toxicity against wild type Toxoplasma gondii expressing yellow fluorescent protein infected in human TERT immobilized human foreskin fibroblasts assessed as parasite growth inhibition for 6 to 7 days by fluorescence based assay; type: organism-based
Outline: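 Parasite lines carrying yellow fluorescent protein were grown on hTERT-immortalized human foreskin fibroblasts. One line depends on C. parvum IMPDH (Toxo/CpIMPDH). The other is wild-type strain RH, which has its own eukaryotic IMPDH. Growth inhibition was taken on a day within exponential growth.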

[4] = target: T1, Inosine-5'-monophosphate dehydrogenase; assay: Inhibition of Cryptosporidium parvum recombinant IMPDH expressed in Escherichia coli assessed as production of NADH in presence of 0.05% fatty acid free BSA incubated for 5 mins by fluorescence based assay; outline: as §1
Toxoplasma gondii [5] = assay: Selectivity ratio of EC50 of wild type Toxoplasma gondii to EC50 of Toxoplasma gondii expressing Cryptosporidium parvum IMPDH
Outline: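 Selectivity is the EC50 against wild-type RH T. gondii divided by the EC50 against the CpIMPDH-dependent strain. Both were measured by daily YFP fluorescence of parasites on hTERT human foreskin fibroblasts over 6-7 days, with inhibition taken in exponential growth.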

[6] = target: Inosine-5'-monophosphate dehydrogenase 2 (Homo sapiens, UniProt P12268); assay: Inhibition of human IMPDH 2
Liver = assay: Half life in mouse liver microsomes; type: ADME, Microsome
Plasma = assay: Half life in mouse plasma; type: ADME, cell-free

| Structure (SMILES) | EC50 (Toxoplasma gondii [1]) [nM] | IC50 [2] [nM] | EC50 (Toxoplasma gondii [3]) [nM] | IC50 [4] [nM] | Ratio EC50 (Toxoplasma gondii [5]) | IC50 [6] [nM] | t1/2 (Liver) [h] | t1/2 (Plasma) [h] |
| --- | --- | --- | --- | --- | --- | --- | --- | --- |
| CC(O)c1cccc(C(C)(C)NC(=O)Nc2ccc(Cl)cc2)c1 (stereo not given) | 900 | 80 | 19000 | 120 |  |  |  |  |
| C=C(C)c1cccc(C(C)(C)NC(=O)Nc2ccc3ccccc3n2)c1 | 3400 | 250 | 3000 | 1100 | 0.9 | ≥ 5000 |  |  |
| C=C(C)c1cccc(C(C)(C)NC(=O)Nc2ccc(Cl)c(C(F)(F)F)c2)c1 |  | 4 |  | 20 |  | ≥ 5000 |  |  |
| CO/N=C(\C)c1cccc(C(C)(C)NC(=O)Nc2ccc(Cl)c(C(F)(F)F)c2)c1 | 16 | 5 | 1400 | 18 | 86 |  | 0.55 |  |
| C=C(C)c1cccc(C(C)(C)NC(=O)Nc2ccc(Br)cc2)c1 | 200 | 10 | > 25000 | 20 | >120 | ≥ 5000 |  |  |
| CC(C)(NC(=O)Nc1ccc2[nH]c(=O)[nH]c2c1)c1ccccc1 |  | > 5000 |  |  |  |  |  |  |
| C=C(C)c1cccc(C(C)(C)NC(=O)Nc2cccc3ccccc23)c1 |  | > 5000 |  |  |  | ≥ 5000 |  |  |
| NC(=O)c1cc(NC(=O)NC2(c3cccc(-c4ccccc4)c3)CC2)ccc1Cl | 600 | 40 | 9000 | 90 | 15 |  |  |  |
| C=C(C)c1cccc(C(C)(C)NC(=O)Nc2ccc(Cl)c(OC)c2)c1 | 18 | 1.3 | 2300 | 5 | 127 | ≥ 5000 |  |  |
| CC(C)(NC(=O)Nc1ccc(Cl)cc1)c1ccc(-c2ccccc2)cc1 |  | > 5000 |  |  |  |  |  |  |
| C/C(=N\O)c1cccc(C(C)(C)NC(=O)Nc2ccc3ccccc3c2)c1 | 80 | 1 | 5000 | 2.3 | 63 |  |  |  |
| CO/N=C(\C)c1cccc(C(C)(C)NC(=O)Nc2ccc(Cl)c(C(N)=O)c2)c1 | 200 | 5 | > 25000 | 5 | >120 |  |  |  |
| CO/N=C(\C)c1cccc(C(C)(C)NC(=O)Nc2ccc3ccccc3c2)c1 | 13 | 1.6 |  | 13 |  |  |  |  |
| CC(=O)c1cccc(C(C)(C)OC(=O)Nc2ccc(Cl)cc2)c1 |  | 90 |  | 120 |  |  |  |  |
| C/C(=N\OCCN)c1cccc(C(C)(C)NC(=O)Nc2ccc(Cl)c([N+](=O)[O-])c2)c1 | 510 | 20 | 10100 | 24 | 20 |  | 2.02 |  |
| C=C(C)c1cccc(C(C)(C)NC(=O)Nc2ccc3c(c2)OCCO3)c1 | 200 | 7.2 | 8000 | 110 | 50 | ≥ 5000 |  |  |
| C=C(C)c1cccc(C(C)(C)NC(=O)Nc2ccc(Cl)c(C(=O)N(C)C)c2)c1 | 90 | 8 | 9000 | 11.7 | 100 | ≥ 5000 |  |  |
| C=C(C)c1cccc(C(C)(C)NC(=O)Nc2ccc(Cl)c(C(N)=O)c2)c1 | 230 | 2.3 | 15000 | 3 | 65 | ≥ 5000 | 0.417 | > 2 |
| CC(C)(NC(=O)Nc1ccc(Cl)c(C(N)=O)c1)c1cccc(-c2ccccc2)c1 | 210 | 4 | 6000 | 14 |  |  |  |  |
| C=C(C)c1cccc(C(C)(C)NC(=O)Nc2ccc(C(C)(C)C)cc2)c1 | 7200 | > 5000 | 20000 |  | 3 | ≥ 5000 |  |  |
| C=C(C)c1cccc(C(C)(C)NC(=O)Nc2ccc3ncccc3c2)c1 | 20 | 1.8 | 7600 | 4 |  | ≥ 5000 |  |  |
| C=C(C)c1cccc(C(C)(C)NC(=O)Nc2ccc3[nH]c(=O)[nH]c3c2)c1 |  | 340 |  |  |  | > 5000 |  |  |
| C=C(C)c1cccc(C(C)(C)NC(=O)Nc2ccc(OC)cc2)c1 |  | 9 |  | 21 |  | ≥ 5000 |  |  |

| Structure (SMILES) | EC50 (Toxoplasma gondii [1]) [nM] | IC50 [2] [nM] | EC50 (Toxoplasma gondii [3]) [nM] | IC50 [4] [nM] | Ratio EC50 (Toxoplasma gondii [5]) | IC50 [6] [nM] | t1/2 (Liver) [h] | t1/2 (Plasma) [h] |
| --- | --- | --- | --- | --- | --- | --- | --- | --- |
| C=C(C)c1cccc(C(C)(C)NC(=O)Nc2ccc3ccccc3c2)c1 | 200 | 2.1 | > 25000 | 40 | >120 | ≥ 5000 |  |  |
| C=C(C)c1cccc(C(C)(C)NC(=O)Nc2ccc(Cl)cc2)c1 | 180 | 20 | > 25000 | 37 | >140 | ≥ 5000 |  |  |
| C/C(=N\O)c1cccc(C(C)(C)NC(=O)Nc2ccc3cccnc3c2)c1 | 58 | 0.9 | 14000 | 1.2 | 230 |  | 0.75 | > 2 |
| CC(=O)c1cccc(CNC(=O)Nc2ccc(Cl)cc2)c1 | 11000 | 5000 | 7000 |  | 0.6 |  |  |  |
| C/C(=N\O)c1cccc(C(C)(C)NC(=O)Nc2ccc(Cl)c(C(F)(F)F)c2)c1 | 10 | 1 |  | 4 |  |  | 1.47 |  |
| C=C(C)c1cccc(C(C)(C)NC(=O)Nc2cnc3ccccc3c2)c1 | 1100 | 70 | 2000 | 308 | 2.3 | ≥ 5000 |  |  |
| C/C(=N\O)c1cccc(C(C)(C)NC(=O)Nc2ccc(Cl)c([N+](=O)[O-])c2)c1 | 6 | 0.66 |  | 2 |  |  | 0.183 |  |
| CC(=O)c1cccc(C(C)NC(=O)Nc2ccc(Cl)cc2)c1 (stereo not given) | 2300 | 70 | 8000 | 110 |  |  |  |  |
| CC(C)c1cccc(C(C)(C)NC(=O)Nc2ccc3ccccc3c2)c1 |  | > 5000 |  |  |  |  |  |  |
| CC(=O)c1cccc(C(C)(C)NC(=O)Cc2ccc(Cl)cc2)c1 |  | > 5000 |  |  |  |  |  |  |
| CC(=O)c1cccc(C(C)(C)NC(=O)Oc2ccc(Cl)cc2)c1 |  | > 5000 |  |  |  |  |  |  |
| C=C(C)c1cccc(C(C)(C)NC(=O)Nc2ccccc2)c1 | 770 | 250 | 6000 | 410 | 8 | ≥ 5000 |  |  |
| C=C(C)c1cccc(C(C)(C)NC(=O)Nc2ccc3cccnc3c2)c1 | < 200 | 0.8 | 3000 | 6 | >15 | ≥ 5000 | 0.0983 | > 2 |
| CC(=O)c1cccc(C(C)(C)NC(=O)Nc2ccc(Cl)c(C(F)(F)F)c2)c1 | 200 | 9 | 3200 | 20 | 16 |  |  |  |
| CC(=O)c1cccc(C(C)(C)NC(=O)Nc2ccc(Cl)cc2)c1 |  | 39 |  | 64 |  |  |  |  |
| C=C(C)c1cccc(C(C)(C)NC(=O)Nc2ccc(Cl)c(Cl)c2)c1 | 220 | 6 | 4000 | 50 | 20 | ≥ 5000 |  |  |
| CC(=O)c1cccc(C(C)(C)NC(=O)Nc2ccc(Cl)c(C(N)=O)c2)c1 | 380 | 54 | > 25000 | 52 | >66 |  | > 11.7 | > 2 |
| C=C(C)c1cccc(C(C)(C)NC(=O)Nc2ccc(Cl)c(C(=O)NC)c2)c1 | 180 | 7 | 19000 | 14 | 100 | ≥ 5000 |  |  |
| C/C(=N\O)c1cccc(C(C)(C)NC(=O)Nc2ccc(Cl)c(C(N)=O)c2)c1 | 1900 |  | > 25000 | 6 | >12 |  | 3.17 | > 2 |
| C=C(C)c1cccc(C(C)(C)NC(=O)N(C)c2ccc(Cl)cc2)c1 |  | 900 |  | 5000 |  |  |  |  |
| C=C(C)c1cccc(C(C)(C)NC(=O)Nc2ccccc2Cl)c1 |  | > 5000 |  |  |  | ≥ 5000 |  |  |
| C=C(C)c1cccc(C(C)(C)NC(=O)Nc2cccc(Cl)c2)c1 | 380 | 70 | 402 | 330 | 1 | ≥ 5000 |  |  |
